Data set [1] is described as follows: Lipophilicity, log D of the compound. It counts as physicochemical. As to conditions: octanol/water. A digest of the protocol: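 Shake-flask partition of ¹⁸F-radioligand between 1-octanol and 0.02 M phosphate buffer, pH 7.4. Both layers gamma-counted with decay back-correction. log D taken as log of cpm/mL octanol over cpm/mL buffer. Four repeats, reported as mean ± SD.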

The nature of data set [2]: Stability in C57BL/6 mouse plasma at 13 to 38 MBq.kg^-1 after 20 mins. It counts as ADME, organism-based. As to conditions: read-out: Stability. The procedure, abridged: (§1)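 Adult C57BL/6 mice (male and female, 25-30 g) received an ¹⁸F-radiotracer bolus in the tail vein and were killed with i.v. pentobarbitone at 2.5 or 20 min. Blood was drawn by cardiac puncture and plasma separated. Plasma from 2-3 mice (2.5 min) or 4 mice (20 min) was pooled and deproteinized with ice-cold acetonitrile. Supernatant was spiked with unlabeled reference and run on radio-HPLC to give the fraction of intact tracer versus metabolites.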

Data set [3] deals with 72 kDa type IV collagenase (Homo sapiens, UniProt P08253). The experiment in a line: Inhibition of MMP2.
Data set [4] deals with Neutrophil collagenase (Homo sapiens, UniProt P22894). The experiment in a line: Inhibition of MMP8.
For data set [5], the target named is Matrix metalloproteinase-9 (Homo sapiens, UniProt P14780). The experiment in a line: Inhibition of MMP9.
Data set [6] concerns the target Collagenase 3 (Homo sapiens, UniProt P45452).
Data set [7] in a line: Stability in C57BL/6 mouse plasma at 13 to 38 MBq.kg^-1 after 2.5 mins. It is filed as ADME, organism-based. As to conditions: read-out: Stability. A digest of the protocol: as §1

Where only a bound is given, the exact number is not on record here.

The results in this text go back to ChEMBL document CHEMBL1138259, “Novel fluorinated derivatives of the broad-spectrum MMP inhibitors N-hydroxy-2(R)-[[(4-methoxyphenyl)sulfonyl](benzyl)- and (3-picolyl)-amino]-3-methyl-butanamide as potential tools for the molecular imaging of activated MMPs with PET” (J Med Chem, 2007).

Chain of 72 kDa type IV collagenase (P08253 whole entry): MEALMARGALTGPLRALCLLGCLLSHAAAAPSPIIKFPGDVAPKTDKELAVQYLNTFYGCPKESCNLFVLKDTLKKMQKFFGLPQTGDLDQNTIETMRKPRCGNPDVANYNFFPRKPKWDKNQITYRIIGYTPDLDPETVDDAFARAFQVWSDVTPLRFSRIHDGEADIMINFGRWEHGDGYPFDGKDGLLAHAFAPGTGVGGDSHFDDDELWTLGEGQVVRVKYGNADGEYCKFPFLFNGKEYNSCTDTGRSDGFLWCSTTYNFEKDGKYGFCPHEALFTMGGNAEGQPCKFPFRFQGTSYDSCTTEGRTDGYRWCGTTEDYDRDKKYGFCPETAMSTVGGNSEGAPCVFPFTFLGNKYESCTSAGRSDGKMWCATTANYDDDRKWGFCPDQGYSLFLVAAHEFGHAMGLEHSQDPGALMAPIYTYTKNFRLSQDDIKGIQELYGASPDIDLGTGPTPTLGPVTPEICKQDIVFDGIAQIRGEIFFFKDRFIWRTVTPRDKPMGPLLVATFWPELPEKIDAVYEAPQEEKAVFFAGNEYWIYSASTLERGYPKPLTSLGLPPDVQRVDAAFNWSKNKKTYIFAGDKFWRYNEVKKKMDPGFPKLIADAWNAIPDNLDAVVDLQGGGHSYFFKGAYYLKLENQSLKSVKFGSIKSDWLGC
Chain of Neutrophil collagenase (P22894 whole entry): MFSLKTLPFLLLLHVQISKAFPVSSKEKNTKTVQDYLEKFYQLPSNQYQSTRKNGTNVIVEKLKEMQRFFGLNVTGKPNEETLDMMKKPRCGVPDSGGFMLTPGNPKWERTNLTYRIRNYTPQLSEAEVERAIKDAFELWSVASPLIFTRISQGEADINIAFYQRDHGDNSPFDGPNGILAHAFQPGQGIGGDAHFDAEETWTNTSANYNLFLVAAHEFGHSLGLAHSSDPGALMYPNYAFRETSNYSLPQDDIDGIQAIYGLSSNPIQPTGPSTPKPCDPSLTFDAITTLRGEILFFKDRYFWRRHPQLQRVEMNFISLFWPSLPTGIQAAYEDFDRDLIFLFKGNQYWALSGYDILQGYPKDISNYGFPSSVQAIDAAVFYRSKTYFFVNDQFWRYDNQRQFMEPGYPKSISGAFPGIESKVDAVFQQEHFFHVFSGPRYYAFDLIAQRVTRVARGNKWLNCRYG
Chain of Matrix metalloproteinase-9 (P14780 whole entry): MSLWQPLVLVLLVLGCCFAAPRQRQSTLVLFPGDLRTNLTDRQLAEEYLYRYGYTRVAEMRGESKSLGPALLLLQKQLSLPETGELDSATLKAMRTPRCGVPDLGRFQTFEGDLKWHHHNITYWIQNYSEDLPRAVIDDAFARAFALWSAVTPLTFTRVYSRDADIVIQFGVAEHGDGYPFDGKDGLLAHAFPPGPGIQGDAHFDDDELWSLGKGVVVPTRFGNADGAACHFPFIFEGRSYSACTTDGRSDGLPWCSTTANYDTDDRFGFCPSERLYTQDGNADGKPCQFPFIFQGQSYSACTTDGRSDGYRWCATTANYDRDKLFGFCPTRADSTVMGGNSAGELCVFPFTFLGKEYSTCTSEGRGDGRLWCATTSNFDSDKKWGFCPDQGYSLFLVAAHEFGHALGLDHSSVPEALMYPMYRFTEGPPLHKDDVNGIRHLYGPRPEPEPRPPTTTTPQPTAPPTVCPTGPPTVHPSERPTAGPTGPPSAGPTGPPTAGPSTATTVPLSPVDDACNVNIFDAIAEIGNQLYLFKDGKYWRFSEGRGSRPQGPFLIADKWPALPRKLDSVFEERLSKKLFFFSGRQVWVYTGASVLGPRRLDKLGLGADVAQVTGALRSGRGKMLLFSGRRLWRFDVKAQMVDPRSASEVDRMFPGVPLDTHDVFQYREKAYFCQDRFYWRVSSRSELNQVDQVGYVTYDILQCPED

For `CC(C)[C@H](C(=O)NO)N(Cc1cccnc1)S(=O)(=O)c1ccc(OCC[18F])cc1`, the log distribution coefficient (logD) (in general, lipophilicity at a set pH, counting ionised and neutral species) in data set [1] worked out at 1.34. In data set [2], the remaining at 20 min stood at 53%.

For the molecule `CC(C)[C@H](C(=O)NO)N(Cc1ccccc1)S(=O)(=O)c1ccc(OCCF)cc1`, the IC50 (as a rule, the midpoint of a concentration-inhibition curve) in data set [3] was determined as 4 nM; in data set [4], 2 nM; in data set [5] it was 50 nM; in data set [6], 11 nM.

Take `COc1ccc(S(=O)(=O)N(Cc2ccc(F)nc2)[C@@H](C(=O)O)C(C)C)cc1`: the half-inhibitory concentration (IC50) in data set [3] worked out at 35000 nM; in data set [4] it was 22000 nM; in data set [5], 9820 nM; in data set [6], 30000 nM.

`COc1ccc(S(=O)(=O)N(Cc2ccc(F)nc2)[C@@H](C(=O)NO)C(C)C)cc1`: the IC50 is 8 nM in data set [3], 0.9 nM in data set [4], 0.5 nM in data set [5] and 0.9 nM in data set [6].

As for `COc1ccc(S(=O)(=O)N(Cc2cccnc2F)[C@@H](C(=O)O)C(C)C)cc1`, the IC50 is 20000 nM in data set [3], 78000 nM in data set [4], 10000 nM in data set [5] and 41000 nM in data set [6].

Take `CC(C)[C@H](C(=O)NO)N(Cc1cccnc1)S(=O)(=O)c1ccc(F)cc1`: the IC50 amounted to 120 nM in data set [3], 228 nM in data set [4], 414 nM in data set [5] and 527 nM in data set [6].

As for `COc1ccc(S(=O)(=O)N(Cc2cccnc2Br)[C@@H](C(=O)NO)C(C)C)cc1`, the IC50 in data set [3] is 30 nM; in data set [4] it was 75 nM; in data set [5], 103 nM; in data set [6], 59 nM.

Take `CC(C)[C@H](C(=O)NO)N(Cc1cccnc1)S(=O)(=O)c1ccc([N+](=O)[O-])cc1`: the half-maximal inhibitory concentration (IC50) stood at 756 nM in data set [3], 14 nM in data set [4], 5150 nM in data set [5] and 10 nM in data set [6].

Turning to `CC(C)[C@H](C(=O)O)N(Cc1ccccc1)S(=O)(=O)c1ccc(OCCF)cc1`, the IC50 in data set [3] was 5590 nM; in data set [4] it was 2460 nM; in data set [5] it was 1300 nM; in data set [6] it was > 100000 nM.

Turning to `CC(C)[C@H](C(=O)O)N(Cc1ccccc1)S(=O)(=O)c1ccc(OCCI)cc1`, the IC50 in data set [3] stood at 207 nM; in data set [5] it was 1350 nM.

As for `CC(C)[C@H](C(=O)O)N(Cc1ccccc1)S(=O)(=O)c1ccc(N(C)C)cc1`, the IC50 in data set [3] was found to be 41000 nM; in data set [4] it was 14000 nM; in data set [5] it was 15000 nM; in data set [6], 14000 nM.

Regarding `CC(C)[C@H](C(=O)NO)N(Cc1ccccc1)S(=O)(=O)c1ccc(OCCI)cc1`, the IC50 in data set [3] is 22 nM; in data set [4], 3 nM; in data set [5], 69 nM; in data set [6] it was 10 nM.

Regarding `COc1ccc(S(=O)(=O)N(Cc2cccnc2Br)[C@@H](C(=O)O)C(C)C)cc1`, the 50% inhibitory concentration (IC50) stood at 9110 nM in data set [3], 7480 nM in data set [4], 35000 nM in data set [5] and 34000 nM in data set [6].

In turn, `CC(C)[C@H](C(=O)NO)N(Cc1ccccc1)S(=O)(=O)c1ccc(OCC[18F])cc1` registered a pH-dependent lipophilicity (logD) in data set [1] of 2.02. Moreover, the remaining at 2.5 min in data set [7] came to 86%. In addition, the remaining at 20 min in data set [2] worked out at 37%.

`CC(C)[C@H](C(=O)O)N(Cc1ccccc1)S(=O)(=O)c1ccc(F)cc1`: the concentration for half-maximal inhibition (IC50) in data set [3] came to 4350 nM; in data set [4], 754 nM; in data set [5] it was 821 nM; in data set [6], 9140 nM.

`CC(C)[C@H](C(=O)NO)N(Cc1ccccc1)S(=O)(=O)c1ccc(F)cc1`: the IC50 is 239 nM in data set [3], 12 nM in data set [4], 281 nM in data set [5] and 384 nM in data set [6].

Consider `CC(C)[C@H](C(=O)NO)N(Cc1cccnc1)S(=O)(=O)c1ccc(N(C)C)cc1`, for which the half-inhibitory concentration (IC50) in data set [3] was 992 nM; in data set [4], 1200 nM; in data set [5] it was 1330 nM; in data set [6], 1340 nM.

Take `CC(C)[C@H](C(=O)NO)N(Cc1cccnc1)S(=O)(=O)c1ccc(OCCF)cc1`: the IC50 was determined as 3 nM in data set [3], 2 nM in data set [4], 7 nM in data set [5] and 0.8 nM in data set [6].

In the case of `CC(C)[C@H](C(=O)O)N(Cc1cccnc1)S(=O)(=O)c1ccc(F)cc1`, the concentration for half-maximal inhibition (IC50) in data set [3] was > 100000 nM; in data set [4], 71000 nM; in data set [5] it was > 100000 nM; in data set [6] it was > 100000 nM.

`COc1ccc(S(=O)(=O)N(Cc2cccnc2F)[C@@H](C(=O)NO)C(C)C)cc1`: the concentration for half-maximal inhibition (IC50) in data set [3] was 19 nM; in data set [4], 18 nM; in data set [5] it was 51 nM; in data set [6], 50 nM.

Consider `COc1ccc(S(=O)(=O)N(Cc2ccc(Br)nc2)[C@@H](C(=O)O)C(C)C)cc1`, for which the half-inhibitory concentration (IC50) was 6120 nM in data set [3], 6760 nM in data set [4], 6930 nM in data set [5] and 3260 nM in data set [6].

In the case of `COc1ccc(S(=O)(=O)N(Cc2ccc(Br)nc2)[C@@H](C(=O)NO)C(C)C)cc1`, the half-maximal inhibitory concentration (IC50) in data set [3] worked out at 2 nM; in data set [4], 20 nM; in data set [5], 23 nM; in data set [6], 24 nM.

`CC(C)[C@H](C(=O)NO)N(Cc1ccccc1)S(=O)(=O)c1ccc(N(C)C)cc1`: the 50% inhibitory concentration (IC50) in data set [3] worked out at 335 nM; in data set [4] it was 105 nM; in data set [5] it was 614 nM; in data set [6] it was 10 nM.
